Published values pooled from the literature.
Lines come from different studies, so protocols differ.
AMY2: Pancreatic alpha-amylase (AMY2, Sus scrofa, UniProt P00690)
D14: D14 (Arabidopsis thaliana, UniProt Q9SQR3)

| SMILES | target | assay | conditions | measurement | value |
| --- | --- | --- | --- | --- | --- |
| CCCCC(=O)Nc1ccc(-c2ccc3ncn(CCC)c(=O)c3c2)cn1 | Tyrosine-protein kinase Fer (FER, Homo sapiens, UniProt P16591) | binding, competition with immobilised ligand | 0.5 µM | remaining binding | 100% |
| Cc1cc(O)c(-c2ccc([C@@H](C)CN(C)C)cc2)c2c1[nH]c(=O)c1sccc12 | Ribosomal protein S6 kinase alpha-1, C-terminal kinase domain (RPS6KA1, Homo sapiens, UniProt Q15418) | enzyme activity, inhibitor | 0.1 µM | inhibition | -4.95% |
| O=c1cc(-c2ccccc2)oc2cc(O)cc(O)c12 | AMY2 | enzyme activity, inhibitor | 50 µM, 30 min | inhibition | 22.3% |
| C#Cc1cc(-c2cc(Nc3nc(N[C@@H](C)c4ccc(F)cn4)ncc3Cl)n[nH]2)ccc1C=O | Ribosomal protein S6 kinase alpha-1 (RPS6KA1, Homo sapiens, UniProt Q15418) | enzyme activity, inhibitor | 0.2 µM | inhibition | 56.8% |
| CC1=CC(O/C=C2/C(=O)OC3c4ccccc4CC23)OC1=O (racemic) | D14 | thermal stability, DSF | 10 µM | ΔTm | -7.04 °C |
| O=c1cc(-c2ccc(O)cc2)oc2cc(O)cc(O)c12 | AMY2 | enzyme activity, inhibitor | 50 µM | inhibition | 87.5% |
| CC1=C(/C=C/C(C)=C/C=O)C(C)(C)C[C@H](O)C1 | D14 | thermal stability, DSF | 50 µM | ΔTm | -3.04 °C |
| O=c1cc(-c2ccc(O)c(O)c2)oc2c(Br)c(O)c(Br)c(O)c12 | AMY2 | enzyme activity, inhibitor | 50 µM, 30 min | inhibition | 99.8% |
| C1=C/COCc2cc(ccc2OCCN2CCCC2)Nc2nccc(n2)-c2cccc(c2)COC/1 | MAP kinase-activated protein kinase 5 (MAPKAPK5, Homo sapiens, UniProt Q8IW41) | binding | 0.1 µM | remaining binding | 75% |
| CC1=C(/C=C/C(C)=C/C=O)C(C)(C)CCC1 | D14 | thermal stability, DSF | 100 µM | ΔTm | -9.02 °C |
